Rows were chosen to be rich in hits. Some 3.1% of all compounds tested hit in one or more screens of this group.
CSN deneddyl inh: inhibitors of CSN-mediated cullin deneddylation, primary screen, biochemical, fluorescence polarization, uHTS | COP9 signalosome complex subunit 5 (Homo sapiens), Q92905 | Purified CSN, SCF-Nedd8-OG deneddylation | inhibition, % at 12.5 µM | 360,000 compounds, 0.38% hits | AID 651999, 2013;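 active means pattern-corrected inhibition above about 35%, with an unprinted fluorescence ratio check between 0.5 and 1.5, limit read from the data, passing the limit was not always enough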;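 further: 0% = enzyme with substrate and 100% = substrate without enzyme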
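Test system: Human Csn5 produced in HEK293T cells | Compound: 12.5 µM single point | Times: 90 min, room temperature | Signal: Fluorescence polarization readout | Read-out basis: % inhibition of substrate cleavage by Csn5 | Controls: no-enzyme wells high, enzyme-with-substrate wells low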
ATG4B inh: ATG4B protease inhibitors, primary screen, biochemical, fluorescence, uHTS; Cysteine protease ATG4B (Homo sapiens), Q9Y4P1; ATG4B cleavage of LC3-PLA2, NBD-HPC fluorescence, 1 h; inhibition, % at 8.33 µM; 340,000 compounds, 0.51% hits; in the data active means inhibition above about 40%
Target sequence (Q9Y4P1 whole entry, looked up): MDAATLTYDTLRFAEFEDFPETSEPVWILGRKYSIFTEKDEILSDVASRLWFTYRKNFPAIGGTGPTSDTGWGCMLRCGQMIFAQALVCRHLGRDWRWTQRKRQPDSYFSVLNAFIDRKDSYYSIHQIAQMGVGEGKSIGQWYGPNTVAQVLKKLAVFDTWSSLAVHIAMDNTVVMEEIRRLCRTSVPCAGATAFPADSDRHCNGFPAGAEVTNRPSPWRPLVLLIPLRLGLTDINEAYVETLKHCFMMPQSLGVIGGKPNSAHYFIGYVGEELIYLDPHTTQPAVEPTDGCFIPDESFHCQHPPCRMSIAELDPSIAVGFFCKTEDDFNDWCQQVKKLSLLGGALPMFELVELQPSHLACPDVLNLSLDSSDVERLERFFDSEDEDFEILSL
MBD2 inh: inhibitors of MBD2 binding to methylated DNA, primary screen, biochemical, TR-FRET, DNA-binding domain, human. MBD2 binding to methylated oligonucleotide. inhibition, % at 4.4 µM. 370,000 compounds, 0.31% hits. AID 686964, 2013; in the data active means inhibition above about 13%
rCAG RNA binder: binders of r(CAG) RNA repeats, primary screen, biochemical, fluorescence; inhibition, % at 3 µM; r(CAG) RNA repeat, TO-PRO-1 dye displacement fluorescence; 370,000 compounds, 1.3% hits; AID 651821, 2012;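 active means inhibition above the plate cutoff, the mean of all test compounds on that plate plus 3 SD, cut at about 35% in these data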;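 further: 0% = DMSO alone and 100% = 100 µM mitoxantrone as full dye displacement; higher means more dye released from RNA so lower well fluorescence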
UHRF1 binding: UHRF1 methylated DNA binding inhibitors, primary screen, counter-screen for MBD2 inhibitor project, biochemical, TR-FRET, human UHRF1, single concentration | UHRF1 binding to methylated oligo | inhibition, % at 4.4 µM | 370,000 compounds, 0.75% hits; in the data active means inhibition above about 21%;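 further: UHRF1 SRA domain binding a hemimethylated CpG hairpin DNA probe; 0% = median of test compound wells and 100% = reference inhibitor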
LEDGF integ inh: blockers of LEDGF/p75-dependent integrase strand transfer – biochemical, TR-FRET, high throughput, primary screen; HIV-1 integrase (with human LEDGF/p75); TR-FRET IN-LEDGF/p75 DNA integration, Eu/Cy5; inhibition, % at 3.7 µM; 370,000 compounds, 0.64% hits;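 active means inhibition above the screen-wide mean plus 3 SD, cut at about 13% in these data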;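 further: signal is the Cy5 over europium emission ratio at 671 and 618 nm; 0% = plate median of compound wells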
ATG4B confirm: ATG4B protease inhibitors, retest, confirmation, biochemical, fluorescence, single concentration; shares compounds with ATG4B inh; ATG4B protease fluorescent substrate cleavage assay; inhibition, % at 8.33 µM; 320 compounds, 92% hits; AID 504757, 2011; in the data active means inhibition above about 39%
PLA2 counter: PLA2 enzyme inhibition, counter-screen for ATG4B inhibitor project, biochemical, single concentration, uHTS hits; shares compounds with ATG4B inh; purified PLA2, NBD-C6-HPC fluorescence, 45 min; inhibition, % at 8.33 µM; 1,600 compounds, 66% hits; AID 588402, 2011; in the data active means inhibition above about 50%
Target sequence (P04054 whole entry, looked up): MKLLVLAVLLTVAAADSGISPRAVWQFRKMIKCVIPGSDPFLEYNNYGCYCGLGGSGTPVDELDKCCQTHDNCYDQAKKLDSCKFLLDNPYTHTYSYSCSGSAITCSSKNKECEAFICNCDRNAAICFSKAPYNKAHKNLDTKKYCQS
An asterisk follows results filed as active; x = no result shown.

SMILES	CSN deneddyl inh	ATG4B inh	MBD2 inh	rCAG RNA binder	UHRF1 binding	LEDGF integ inh	PLA2 counter	others
CC(CCN1CCC(C(O)(c2ccccc2)c2ccccc2)CC1)Oc1ccc(OC(F)(F)F)cc1 (stereo unspecified)	x	x	-2.6	0.0	0.1	-2.5	x
COC(=O)c1ccc(Cn2ccc3ccc(-c4ccc5ccn(C(=O)c6ccccc6C)c5c4)cc32)cc1	x	x	-2.8	7.0	0.3	-1.8	x
Oc1c(Br)cc(Br)cc1/C=N/n1c(-c2ccccc2)n[nH]c1=S	8.3	41.6*	6.2	6.4	-2.8	-5.4	8.7	ATG4B confirm=45.3*
O=C(CC1S/C(=N/N=C/c2cccs2)NC1=O)Nc1ccc(Cl)c(Cl)c1 (stereo unspecified)	-0.8	61.2*	5.0	7.3	2.1	-0.3	11.7	ATG4B confirm=58.5*
CCCCCNC(=O)C(c1cccc2ccccc12)n1c(=O)c(-c2ccco2)nc2ccccc21 (stereo unspecified)	32.8	x	-0.1	30.1	-3.2	-0.9	x
c1ccc(-n2cnnc2SCc2cn3ccsc3n2)cc1	0.2	-9.1	1.4	3.2	4.0	0.5	x
CCc1cccc(C)c1NC(=O)CCCSc1nc2ccccc2s1	-11.1	64.8*	-0.6	0.8	1.4	3.6	57.4*
NC(=O)/C(=C\c1ccccc1)NC(=O)/C=C/c1ccccc1	-3.4	45.6*	-1.2	-1.1	-0.1	5.6	37.8	ATG4B confirm=75.5*
O=C(COc1ccc(C(=O)c2ccccc2)cc1)NCC1CCCCC1	-11.2	45.6*	0.5	-6.2	3.1	0.2	13.7
Cc1cn(-c2cc(NC(=O)c3ccc(C)c(Nc4nccc(-c5cccnc5)n4)c3)cc(C(F)(F)F)c2)cn1	x	x	0.9	1.8	-0.4	-1.1	x
COc1ccc(C2=NNC(c3cccs3)=Nc3ccc(OC)cc32)cc1	-2.9	55.4*	4.3	5.8	-0.2	0.1	59.9*
Nn1c(SCC(=O)Nc2cccc3ccccc23)nnc1-c1cc(-c2ccc(Cl)cc2)n[nH]1	x	x	-4.2	12.7	-0.8	0.9	x
COc1ccc(C2CC(=O)C(c3ccc(Br)cc3)=CN2Cc2ccccc2)cc1 (stereo unspecified)	x	x	-4.3	4.5	2.6	0.4	x
Cc1ccc(S(=O)(=O)N2O[C@@H](c3ccccc3)C[C@H]2CON2C(C)(C)CCCC2(C)C)cc1	x	x	-0.5	x	2.6	5.9	x
COC[C@H]1CCCN1c1cccc2c1S(=O)(=O)N(C1CC1)CCCO2	x	x	0.4	1.6	-3.0	0.1	x
CCCCCCOc1ccc(N2C(=O)CC(S/C(N)=N/N=C(\C)c3cccs3)C2=O)cc1 (stereo unspecified)	5.7	48.6*	0.3	27.2	0.3	-2.4	4.9	ATG4B confirm=61.2*
O=C(CCN1C(=O)/C(=C/c2ccccc2Cl)SC1=S)Nc1ccccc1C(=O)O	9.3	58.0*	1.0	29.5	-0.9	4.5	51.3*
C=CCC[C@@H](Cc1ccc(F)cc1)C(=O)OC[C@@H](NC(=O)[C@H](CC=C)CC(=O)N(CCO)Cc1ccccc1)c1ccccc1	1.2	53.5*	0.7	1.2	-2.8	-2.9	75.9*
Cc1ccc(N=C2SC(C(=O)Nc3ccc(OC(F)(F)F)cc3)C(N)=C2C(=O)Nc2c(C)cc(C)cc2C)cc1 (stereo unspecified)	-6.2	61.9*	1.3	25.7	-4.5	0.5	61.5*
COc1ccc(/C=C/C(Cc2cccc(C(C)=O)c2)c2ccc(C)cc2)cc1 (stereo unspecified)	x	x	-2.6	4.5	0.2	-1.9	x
Cc1ccccc1C(=O)NC1CCCCN(Cc2ccc(Cl)cc2)C1=O (stereo unspecified)	x	x	0.6	3.0	-1.2	-1.8	x
CCCCNC(=O)c1onc(CSc2cc(C)cc(C)c2)c1C(=O)NCCCC	-2.0	-12.5	2.2	-0.5	-3.1	0.6	x
CCN(CC)C(=O)CC[C@H]1CC[C@]2(CCCN(Cc3cccnc3)C2)O1	x	x	2.8	2.0	-1.5	-2.0	x
O=S(=O)(c1ccc(F)cc1)c1nc(-c2ccccc2F)oc1N1CCCCC1	1.7	43.5*	4.9	0.5	1.4	-6.0	41.0	ATG4B confirm=65.1*
O=C(CSc1ccc(Cl)cc1)Nc1ccccc1Oc1ccccc1	-10.0	40.3*	8.1	5.0	2.8	2.5	15.3
SMILES	CSN deneddyl inh	ATG4B inh	MBD2 inh	rCAG RNA binder	UHRF1 binding	LEDGF integ inh	PLA2 counter	others
COc1cc(C(=O)N/N=C/c2coc3ccc(Cl)cc3c2=O)ccc1O	0.1	50.5*	-0.3	0.9	0.1	-2.2	38.0	ATG4B confirm=37.5
NC(=O)/C(=C/c1ccco1)NC(=O)/C=C/c1ccccc1	9.2	49.8*	-3.1	4.2	-1.9	4.5	68.3*
O=C1NC(=O)/C(=C\c2ccccc2Oc2ccc(F)c(F)c2)S1	6.5	56.8*	1.8	13.0	-0.1	0.6	48.5
COC(=O)[C@]12C[C@H](CC(=O)N3CCCC3)C(=O)N(Cc3cccc4ccccc34)C1=C[C@H](C1CCCC1)O[C@@H]2C	x	x	-6.1	7.1	-1.3	1.4	x
O=C(Nc1c(C(=O)O)oc2ccc(Br)cc12)c1ccccc1	0.0	47.9*	x	x	x	x	57.1*
CC(C)CCn1c2ccccc2c2cc(CC(N)=O)ccc21	1.5	68.0*	-1.7	0.5	0.9	-1.6	77.2*
O=C(NCc1cccc(Cl)c1)c1ccc(CS(=O)Cc2ccc(Cl)cc2)o1 (stereo unspecified)	0.8	59.9*	-0.5	-0.6	1.5	1.0	63.4*
CCCCOc1ccc(C(=O)N/C(=C/C=C/c2ccccc2)C(=O)NC)cc1	3.2	-5.6	1.3	2.5	3.4	1.4	x
Cc1noc(C)c1CSc1nc2ccccc2c(=O)n1-c1ccc(Cl)cc1	3.1	70.6*	2.0	4.5	-1.6	0.5	70.3*
CCc1ccccc1-n1c(SCC(=O)NC)nnc1-c1ccco1	-1.7	-2.5	-1.3	-4.9	0.7	-2.2	x

Compound activity: PubChem BioAssay, several laboratories
